In PMC7771297 (Oncogene, 2017):

How the values were obtained:
[1] = system: PAIII rat prostate adenocarcinoma cells; assay: IP-MS of PTHrP1–17 in PAIII conditioned media with MMP inhibition; type: cell-based
PTH1R [2] = biological target: T1, PTH1R (Mus musculus, UniProt P41593); assay: Calcium flux in MC3T3 osteoblasts; type: cell-based; settings: MC3T3, 10 nM, fluorescence in individual cells, n = 20/group
T1 sequence (P41593 27-591): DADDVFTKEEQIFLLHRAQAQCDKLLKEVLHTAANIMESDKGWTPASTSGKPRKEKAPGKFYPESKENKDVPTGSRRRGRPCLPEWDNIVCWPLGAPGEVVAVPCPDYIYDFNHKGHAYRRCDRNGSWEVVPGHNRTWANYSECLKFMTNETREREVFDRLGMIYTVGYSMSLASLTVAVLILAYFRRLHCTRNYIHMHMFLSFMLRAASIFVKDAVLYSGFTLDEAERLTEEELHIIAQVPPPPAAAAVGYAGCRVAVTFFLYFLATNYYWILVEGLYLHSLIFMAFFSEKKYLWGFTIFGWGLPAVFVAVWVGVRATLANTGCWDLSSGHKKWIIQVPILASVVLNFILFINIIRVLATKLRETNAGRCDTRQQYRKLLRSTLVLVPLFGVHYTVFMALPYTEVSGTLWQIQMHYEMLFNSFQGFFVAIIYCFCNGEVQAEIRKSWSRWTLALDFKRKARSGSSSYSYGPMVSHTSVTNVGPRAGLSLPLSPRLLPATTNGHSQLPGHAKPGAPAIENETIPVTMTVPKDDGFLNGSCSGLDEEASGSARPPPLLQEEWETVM
Outline: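 MC3T3 cells (1 × 10^5) were loaded with Fluo-4 Direct calcium reagent and imaged by time-lapse fluorescence microscopy before and after peptide addition (0 and 60 s frames shown). Fluorescence rise was quantified in individual cells, n = 20/group, from three fields of view per condition.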

PTH1R [3] = biological target: T1, PTH1R; assay: ERK phosphorylation in PTH1R knockdown MC3T3 cells; type: cell-based; settings: shPTH1R MC3T3 versus control shRNA, 10 nM for 5 min
Outline: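 PTH1R knockdown MC3T3 clones were made by lentiviral transduction of a pool of three shRNAs, with scrambled-sequence shControl clones; clone D was used. Cells got peptides for 5 min and were lysed in RIPA. Phospho-ERK immunoblots were blocked in 5% BSA, detected with HRP secondary and normalised to actin loading control. Triplicate experiments.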

MMP-3 = MMP-3 (Homo sapiens, UniProt P08254); assay: MMP-3 processing of PTHrP; type: in vitro ADME; settings: MALDI-TOF
Chain of MMP-3 (P08254 100-272 limits assumed): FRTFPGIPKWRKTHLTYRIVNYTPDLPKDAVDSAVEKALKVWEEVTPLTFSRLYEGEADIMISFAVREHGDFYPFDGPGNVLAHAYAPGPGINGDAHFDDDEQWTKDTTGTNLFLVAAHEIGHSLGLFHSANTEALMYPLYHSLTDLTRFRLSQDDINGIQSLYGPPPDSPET
Outline: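 Recombinant PTHrP1–86 (100 ng) was digested 1 h with active MMP-3 (100 ng) in 0.15 M NaCl, Tris pH 7.6 buffer. Products were resolved by SDS-PAGE with Coomassie staining and by immunoblot. N-terminal sequencing was done, and for MALDI-TOF peptides were C18-extracted and mixed with α-cyano-4-hydroxycinnamic acid matrix.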

osteoprotegerin (OPG) = assay: OPG expression in whole bone marrow co-cultures; type: cell-based, mouse; settings: 10 nM for 48 h
[4] = system: ERK phosphorylation in MC3T3 osteoblasts; assay: ERK phosphorylation in osteoblasts; type: cell-based, mouse; settings: 10 nM, 5 min, serum free media, vs control or scrambled peptide
SCID-Beige mice [5] = assay: Murine model of ectopic bone formation; type: in vivo, mouse; settings: 40 μg/kg/day s.c., 21 days
Outline: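 Gelfoam sponges loaded with 1 × 10^6 bone marrow MSCs from C57BL/6 mice were implanted s.c. into randomized 6-week-old male SCID-Beige mice, two implants per flank, n = 3/group. After 1-week recovery, peptides or vehicle were injected s.c. daily at 40 μg/kg/day for 21 days. Ossicles were excised for μCT and trichrome histology, with bone matrix quantified.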

PTH1R [6] = biological target: T1, PTH1R; assay: Calcium flux in PTH1R knockdown MC3T3 cells; type: cell-based; settings: shPTH1R versus shControl MC3T3, 10 nM
Outline: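 Stable shPTH1R MC3T3 clones came from lentiviral transduction of three pooled PTH1R shRNAs; shControl clones carried a scrambled sequence. Cells (1 × 10^5) were loaded with Fluo-4 Direct. Time-lapse microscopy followed fluorescence after peptide addition. Increases (RFU) were measured in single cells, n = 20/group, from three fields per condition. A second shPTH1R clone was also tested.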

[7] = system: CREB phosphorylation in MC3T3 osteoblasts; assay: CREB phosphorylation in MC3T3 osteoblasts; type: cell-based, mouse; settings: MC3T3, 10 nM for 5 min in serum free media
Outline: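 Immunoblot of MC3T3 osteoblasts exposed to peptides for 5 min in serum-free media. Controls were serum-free (S0), 10% serum (S10) and a scrambled peptide. Cells were lysed in RIPA buffer (pH 8) and protein was measured by BCA. Blots were blocked in 5% BSA for 1 h, probed with primary antibody then HRP-conjugated secondary, with actin as loading control. Run in triplicate.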

PTH1R [8] = biological target: T1, PTH1R; assay: cAMP production in MC3T3 osteoblasts; type: cell-based; settings: MC3T3, 10 nM for 15 min, n = 5/group
Outline: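 MC3T3 osteoblasts were plated at 2.5 × 10^4 cells/well and exposed to peptides for 15 min (range 1–100 tested), n = 5/group. cAMP was measured with the cAMP-Glo luminescent assay. The forskolin analogue NKH477 (15 min) served as positive control. Groups were compared by ANOVA with Tukey's test.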

SCID-Beige mice [9] = assay: In vivo calvarial injection assay; parameters: species or system mouse; settings: 2 μg s.c. over the calvaria every 6 h for 3 days, n = 3/group
Outline: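 Randomized 4–6-week-old female SCID-Beige mice (n = 3/group) received 2 μg peptide s.c. over the calvaria every 6 h for 3 days. Calvariae were harvested 10 h after the last injection, fixed and scanned by high-resolution μCT. They were then decalcified (14% EDTA, pH 7.4, 3 days) and paraffin-embedded, and 5 μm sections were stained with H&E, trichrome and TRAcP. Bone-lining multinucleated TRAcP-positive osteoclasts were counted per μm bone.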

RANKL = RANKL expression in whole bone marrow co-cultures; type: cell-based, mouse; settings: 10 nM for 48 h
[10] = system: calvariae of Rag2−/− neonates; assay: Neonatal calvaria ex vivo assay; parameters: species or system mouse; settings: 10 nM, 14 days, n = 4/group
Outline: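 Calvariae were isolated from 4-day-old Rag2−/− neonates and kept in organ culture. They were exposed to peptides for 14 days, n = 4/group.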

osteoblasts = assay: Tumour necrosis factor-α-induced cell death of osteoblasts; type: cell-based
MC3T3 cells = assay: Migration of MC3T3 osteoblasts; type: cell-based, mouse; settings: MC3T3, 10 nM in serum free media, 6 h / 5-h (methods), n = 3/group
Outline: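 Modified Boyden chamber assay: after 24-h serum starvation, 5 × 10^5 MC3T3 cells were seeded in the upper chamber (n = 3/group). Migration toward peptide in serum-free media ran at 37 °C, 5 h per methods (6 h in legend). Serum-free and 1% serum media were negative and positive controls. Cells were counted per ×20 field in five micrographs per condition.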

[11] = system: ERK phosphorylation in MSCs; assay: ERK phosphorylation in primary MSCs; type: cell-based, mouse; settings: 10 nM, 5 min, vs control or scrambled peptide
MSCs = assay: Migration of primary MSCs; type: cell-based, mouse; settings: 10 nM in serum free media, 6 h / 5-h (methods), n = 3/group
PTH1R [12] = settings: PTH1R overexpressing CHO-K1 cells; cited from earlier work
PTH1R [13] = settings: PTH1R overexpressing CHO-K1 cells; cited from earlier work; remark: listed apart in the source
[14] = system: SAOS-2 osteosarcoma cells; assay: IP-MS of PTHrP1–17 in SAOS-2 conditioned media with exogenous MMP-3; type: cell-based, human; settings: SAOS-2+MMP-3 100 ng/ml; SAOS-2 alone = 0.004
[15] = bone marrow cultures, n = 3/group

CNC(=O)[C@H](Cc1c[nH]c2ccccc12)NC(=O)[C@@H](CC(=O)NO)CC(C)C [GM6001]
reduction of the amount of PTHrP1–17 in conditioned media ([1]; PAIII, GM6001 10 μM, serum free 24 h, IP-MS with SIS1–17): 77% | ratio of endogenous PTHrP1–17 to PTHrP1–17 SIS (peak areas) ([1]; PaIII+GM6001 10 μM, PaIII alone = 0.13): 0.03

PTHrP1–36: mature 36 amino acid form of parathyroid hormone-related protein (ProImmune)
calcium flux (PTH1R [2]): triggered increases in calcium flux | ability to induce ERK phosphorylation in PTH1R knockdown cells (PTH1R [3]): abrogated | further cleavage of PTHrP1–36 by MMP-3 (MMP-3; 0.15 M NaCl, 50 mM Tris pH 7.6): further cleaved to distinct stable peptide products | time in which MMP-3 generated the main PTHrP products (MMP-3; kinetic analyses): ≤ 1 h | OPG expression (real-time PCR) (osteoprotegerin (OPG); [15]): suppressing OPG | OPG expression (RT-PCR) (osteoprotegerin (OPG); primary bone marrow cultures): appeared to suppress the expression of osteoprotegerin (OPG) | ERK phosphorylation [4]: induced ERK phosphorylation within 5 min | osteoid in trichrome stained ossicle sections (SCID-Beige mice [5]; n = 3/group): a significant amount of osteoid | trabecular bone volume of hind limbs (SCID-Beige mice [5]; compared to control): significantly more bone | bone formation in ectopic ossicles, μCT (SCID-Beige mice [5]; intermittent, n = 3/group): revealed bone formation | calcium flux in PTH1R knockdown cells (PTH1R [6]): significantly reduced | CREB phosphorylation [7]: only induced by PTHrP1–36 | cAMP production (PTH1R [8]): induced cAMP | bone resorption of calvaria (SCID-Beige mice [9]): displayed areas of extensive bone resorption | RANKL expression (real-time PCR) (RANKL; [15]): significantly enhanced RANKL expression | ratio of average RANKL:OPG transcripts (RANKL; bone marrow cultures, real-time PCR): 15.03 | RANKL expression (RT-PCR) (RANKL; primary bone marrow cultures): increased RANKL expression | bone formation in calvaria ex vivo [10]: no evidence of bone formation | degradation of calvaria ex vivo [10]: significant degradation of the calvaria | prevention of tumour necrosis factor-α-induced cell death (osteoblasts): did not prevent | migration (MC3T3 cells): significantly increased migration | ERK phosphorylation [11]: induced ERK phosphorylation within 5 min | migration (MSCs): significantly increased migration

PTHrP1–16: N-terminal PTHrP fragment of a recent study (ref 31) (AVSEHQLLHDKGKSIQ; UniProt P12272 37-52, looked up, fragment)
cAMP production (PTH1R [12]): does not result in cAMP production | calcium flux (PTH1R [13]): no effect on calcium flux

MMP-3: recombinant MMP-3 (Millipore, #444217) added to SAOS-2 cells
ratio of endogenous PTHrP1–17 to PTHrP1–17 SIS (peak areas) [14]: 0.03
